Data reported in ChEMBL document CHEMBL2034842, “Synthesis, anti-Candida activity, and cytotoxicity of new (4-(4-iodophenyl)thiazol-2-yl)hydrazine derivatives” (Eur J Med Chem, 2012).
≈ marks a conversion by molar mass, not a printed value.

Columns and labels:
[1] = test system: Escherichia coli; assay: Antibacterial activity against Escherichia coli after 18 to 22 hrs by […]; type: functional
[2] = test system: Proteus vulgaris; assay: Antibacterial activity against Proteus vulgaris after 18 to 22 hrs by […]; type: functional
[3] = test system: Klebsiella aerogenes; assay: Antibacterial activity against Enterobacter aerogenes after 18 to 22 hrs by […]; type: functional
[4] = test system: Klebsiella pneumoniae; assay: Antibacterial activity against Klebsiella pneumoniae after 18 to 22 hrs by […]; type: functional
[5] = test system: Staphylococcus aureus; assay: Antibacterial activity against Staphylococcus aureus after 18 to 22 hrs by […]; type: functional
[6] = test system: Staphylococcus warneri; assay: Antibacterial activity against Staphylococcus warneri after 18 to 22 hrs by […]; type: functional
[7] = test system: Streptococcus pyogenes; assay: Antibacterial activity against Streptococcus pyogenes after 18 to 22 hrs by […]; type: functional
[8] = test system: Enterococcus faecalis; assay: Antibacterial activity against Enterococcus faecalis after 18 to 22 hrs by […]; type: functional
[9] = test system: Candida albicans; assay: Antifungal activity against 10 strains of Candida albicans after 24 hrs by […]; type: functional
[10] = test system: Pichia kudriavzevii; assay: Antifungal activity against 3 strains of Candida krusei after 24 hrs by […]; type: functional
[11] = test system: Candida parapsilosis; assay: Antifungal activity against 4 strains of Candida parapsilosis after 24 hrs by […]; type: functional; settings: Lodderomyces parapsilosis
[12] = test system: [Candida] sake; assay: Antifungal activity against 2 strains of Candida sake after 24 hrs by […]; type: functional; settings: Fermentozyma sake
[13] = test system: Nakaseomyces glabratus; assay: Antifungal activity against 4 strains of Candida glabrata after 24 hrs by […]; type: functional
[14] = test system: Candida tropicalis; assay: Antifungal activity against 4 strains of Candida tropicalis after 24 hrs by […]; type: functional
[15] = test system: HEp-2; assay: Antiproliferative activity against human Hep2 cells assessed as cell survival fraction after 24 hrs by MTT assay; type: cell-based; settings: HEp-2, 24 h
Procedure, shortened: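 Hep2 laryngeal carcinoma cells seeded in triplicate at 1 × 10^5/well in serum-free DMEM. Exposed 24 h at 37 °C, 5% CO2, to six concentrations ([…]); DMSO ≤0.5%. MTT reagent added for 2 h at 37 °C, then detergent for 2 h at room temperature in the dark. OD550 minus OD650 read. EC50 from ≥3 independent experiments.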

[16] = Antiproliferative activity against human Hep2 cells assessed as cell survival fraction at 100 ug/mL after 24 hrs by MTT assay; type: cell-based; settings: HEp-2 cells, read-out: Survival
Procedure, shortened: (§1)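 Hep2 (human laryngeal carcinoma) cells maintained in DMEM + 10% FBS + 1% pen/strep, 37 °C, 5% CO2. Seeded in triplicate at 1 × 10^5/well in serum-free medium and exposed 24 h at 37 °C to six compound concentrations (100–0.05). DMSO stock diluted in medium, final DMSO ≤0.5%. MTT reagent added for 2 h at 37 °C, then detergent for 2 h at RT in the dark. Read as OD550 minus OD650.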

[17] = Antiproliferative activity against human Hep2 cells assessed as cell survival fraction at 50 ug/mL after 24 hrs by MTT assay; type: cell-based; settings: HEp-2 cells, read-out: Survival; procedure, shortened: as §1
[18] = Antiproliferative activity against human Hep2 cells assessed as cell survival fraction at 10 ug/mL after 24 hrs by MTT assay; type: cell-based; settings: HEp-2 cells, read-out: Survival; procedure, shortened: as §1
[19] = Antiproliferative activity against human Hep2 cells assessed as cell survival fraction at 5 ug/mL after 24 hrs by MTT assay; type: cell-based; settings: HEp-2 cells, read-out: Survival; procedure, shortened: as §1
[20] = Antiproliferative activity against human Hep2 cells assessed as cell survival fraction at 0.5 ug/mL after 24 hrs by MTT assay; type: cell-based; settings: HEp-2 cells, read-out: Survival; procedure, shortened: as §1
[21] = Antiproliferative activity against human Hep2 cells assessed as cell survival fraction at 0.05 ug/mL after 24 hrs by MTT assay; type: cell-based; settings: HEp-2 cells, read-out: Survival; procedure, shortened: as §1
[22] = test system: HEp-2; assay: Cytotoxicity against human Hep2 cells assessed as cell survival fraction after 24 hrs by trypan blue exclusion method; type: cell-based; settings: HEp-2, 24 h
Procedure, shortened: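 Hep2 cells in DMEM with 10% FBS and 1% penicillin-streptomycin, at 37 °C, 5% CO2, grown to 60–70% confluency. Seeded at 1 × 10^5/mL and exposed 24 h to six concentrations ([…]); DMSO ≤0.5%. Controls were cells alone, cells with DMSO, and 1 mM nitroprusside. Scraped cells mixed 1:1 with 0.4% trypan blue; blue cells counted as dead by hemocytometer, two operators. EC50 from ≥3 independent experiments.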

[23] = Cytotoxicity against human Hep2 cells assessed as cell survival fraction at 100 ug/mL after 24 hrs by trypan blue exclusion method; type: cell-based; settings: HEp-2 cells, read-out: Survival
Procedure, shortened: (§2)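 Hep2 cells grown in DMEM + 10% FBS + 1% pen/strep at 37 °C, 5% CO2, used at 60–70% confluency. Exponential-phase cells (1 × 10^5/mL) incubated 24 h with six concentrations (100–0.05), final DMSO ≤0.5%. Controls were cells alone or cells + DMSO, with 1 mM sodium nitroprusside as positive control. Cells scraped off, mixed 1:1 with 0.4% trypan blue and counted on a hemocytometer by two operators. Blue cells were scored dead; results given as % viable cells.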

[24] = Cytotoxicity against human Hep2 cells assessed as cell survival fraction at 50 ug/mL after 24 hrs by trypan blue exclusion method; type: cell-based; settings: HEp-2 cells, read-out: Survival; procedure, shortened: as §2
[25] = Cytotoxicity against human Hep2 cells assessed as cell survival fraction at 10 ug/mL after 24 hrs by trypan blue exclusion method; type: cell-based; settings: HEp-2 cells, read-out: Survival; procedure, shortened: as §2
[26] = Cytotoxicity against human Hep2 cells assessed as cell survival fraction at 5 ug/mL after 24 hrs by trypan blue exclusion method; type: cell-based; settings: HEp-2 cells, read-out: Survival; procedure, shortened: as §2
[27] = Cytotoxicity against human Hep2 cells assessed as cell survival fraction at 0.5 ug/mL after 24 hrs by trypan blue exclusion method; type: cell-based; settings: HEp-2 cells, read-out: Survival; procedure, shortened: as §2
[28] = Cytotoxicity against human Hep2 cells assessed as cell survival fraction at 0.05 ug/mL after 24 hrs by trypan blue exclusion method; type: cell-based; settings: HEp-2 cells, read-out: Survival; procedure, shortened: as §2

Compound	MIC [1] [µg/mL]	MIC [2] [µg/mL]	MIC [3] [µg/mL]	MIC [4] [µg/mL]	MIC [5] [µg/mL]	MIC [6] [µg/mL]	MIC [7] [µg/mL]	MIC [8] [µg/mL]	MIC [9] [µg/mL]	MIC [10] [µg/mL]	MIC [11] [µg/mL]	MIC [12] [µg/mL]	MIC [13] [µg/mL]	MIC [14] [µg/mL]	EC50 [15] [µg/mL]	viability at 24 h, 100 ug/mL [16] [%]	viability at 24 h, 50 ug/mL [17] [%]	viability at 24 h, 10 ug/mL [18] [%]	viability at 24 h, 5 ug/mL [19] [%]	viability at 24 h, 0.5 ug/mL [20] [%]	other results
Ic1ccc(-c2csc(N/N=C/c3cccc4ccccc34)n2)cc1	16 (≈ 35.1 µM)	16 (≈ 35.1 µM)	16 (≈ 35.1 µM)	16 (≈ 35.1 µM)	> 128	> 128	32 (≈ 70.3 µM)	32 (≈ 70.3 µM)	0.25 (≈ 0.549 µM)	64 (≈ 141 µM)	2 (≈ 4.39 µM)	64 (≈ 141 µM)	2 (≈ 4.39 µM)	0.5 (≈ 1.1 µM)	35 (≈ 76.9 µM)	2	5	80	78	80	viability at 24 h, 0.05 ug/mL [21]: 95%; EC50 [22]: 40 µg/mL (≈ 87.8 µM); viability at 24 h, 100 ug/mL [23]: 0%; viability at 24 h, 50 ug/mL [24]: 39%; viability at 24 h, 10 ug/mL [25]: 73%; viability at 24 h, 5 ug/mL [26]: 80%; viability at 24 h, 0.5 ug/mL [27]: 80%; viability at 24 h, 0.05 ug/mL [28]: 90%
CCC/C(C)=N/Nc1nc(-c2ccc(I)cc2)cs1	> 128	> 128	> 128	32 (≈ 83.1 µM)	32 (≈ 83.1 µM)	32 (≈ 83.1 µM)	4 (≈ 10.4 µM)	32 (≈ 83.1 µM)	0.25 (≈ 0.649 µM)	4 (≈ 10.4 µM)	2 (≈ 5.19 µM)	32 (≈ 83.1 µM)	2 (≈ 5.19 µM)	0.5 (≈ 1.3 µM)	45 (≈ 117 µM)	0	62	68	72	98	viability at 24 h, 0.05 ug/mL [21]: 100%; viability at 24 h, 100 ug/mL [23]: 60%; viability at 24 h, 50 ug/mL [24]: 63%; viability at 24 h, 10 ug/mL [25]: 60%; viability at 24 h, 5 ug/mL [26]: 65%; viability at 24 h, 0.5 ug/mL [27]: 75%; viability at 24 h, 0.05 ug/mL [28]: 92%
CCCCC/C(C)=N/Nc1nc(-c2ccc(I)cc2)cs1	> 128	> 128	> 128	> 128	32 (≈ 77.4 µM)	32 (≈ 77.4 µM)	8 (≈ 19.4 µM)	32 (≈ 77.4 µM)	0.25 (≈ 0.605 µM)	2 (≈ 4.84 µM)	2 (≈ 4.84 µM)	32 (≈ 77.4 µM)	2 (≈ 4.84 µM)	0.5 (≈ 1.21 µM)	42 (≈ 102 µM)	0	22	89	90	100	viability at 24 h, 0.05 ug/mL [21]: 100%; EC50 [22]: 62 µg/mL (≈ 150 µM); viability at 24 h, 100 ug/mL [23]: 33%; viability at 24 h, 50 ug/mL [24]: 42%; viability at 24 h, 10 ug/mL [25]: 83%; viability at 24 h, 5 ug/mL [26]: 90%; viability at 24 h, 0.5 ug/mL [27]: 95%; viability at 24 h, 0.05 ug/mL [28]: 98%
Ic1ccc(-c2csc(N/N=C/c3cccnc3)n2)cc1	16 (≈ 39.4 µM)	> 128	16 (≈ 39.4 µM)	> 128	32 (≈ 78.8 µM)	> 128	32 (≈ 78.8 µM)	32 (≈ 78.8 µM)	2 (≈ 4.92 µM)	64 (≈ 158 µM)	2 (≈ 4.92 µM)	64 (≈ 158 µM)	4 (≈ 9.85 µM)	2 (≈ 4.92 µM)	–	–	–	–	–	–	–
Ic1ccc(-c2csc(N/N=C/c3c[nH]c4ccccc34)n2)cc1	> 128	> 128	> 128	> 128	32 (≈ 72 µM)	32 (≈ 72 µM)	4 (≈ 9 µM)	4 (≈ 9 µM)	0.5 (≈ 1.13 µM)	4 (≈ 9 µM)	0.5 (≈ 1.13 µM)	4 (≈ 9 µM)	4 (≈ 9 µM)	2 (≈ 4.5 µM)	–	–	–	–	–	–	–
